From PubChem
Wee1 degr inh: human Wee1 degradation inhibition, primary screen. 220,000 compounds, 1.2% hits. reporter increase, % at 5 µM. P30291. HeLa Luc-Wee1K328M stability, luciferase luminescence; 100% = proteasome inhibitor MG132 effect;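 active means activation above the mean of all tested compounds plus 3 SD, set per screening run, cut at about 8.8% in these data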;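 further: cells exposed to compound for 20 h before luminescence read; 0% = DMSO alone and 100% = MG132 at 30 µM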
FLuc inh counter: inhibits firefly luciferase, flagging false hits in luciferase inhibition screens | ATPLite firefly luciferase biochemical luminescence, 10 min | inhibition, % at 10 µM | 200,000 compounds, 1.5% hits | AID 1006;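 active means inhibition above about 50% when tested at 10 µM, limit read from the data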
Target sequence (P08659 whole entry, looked up): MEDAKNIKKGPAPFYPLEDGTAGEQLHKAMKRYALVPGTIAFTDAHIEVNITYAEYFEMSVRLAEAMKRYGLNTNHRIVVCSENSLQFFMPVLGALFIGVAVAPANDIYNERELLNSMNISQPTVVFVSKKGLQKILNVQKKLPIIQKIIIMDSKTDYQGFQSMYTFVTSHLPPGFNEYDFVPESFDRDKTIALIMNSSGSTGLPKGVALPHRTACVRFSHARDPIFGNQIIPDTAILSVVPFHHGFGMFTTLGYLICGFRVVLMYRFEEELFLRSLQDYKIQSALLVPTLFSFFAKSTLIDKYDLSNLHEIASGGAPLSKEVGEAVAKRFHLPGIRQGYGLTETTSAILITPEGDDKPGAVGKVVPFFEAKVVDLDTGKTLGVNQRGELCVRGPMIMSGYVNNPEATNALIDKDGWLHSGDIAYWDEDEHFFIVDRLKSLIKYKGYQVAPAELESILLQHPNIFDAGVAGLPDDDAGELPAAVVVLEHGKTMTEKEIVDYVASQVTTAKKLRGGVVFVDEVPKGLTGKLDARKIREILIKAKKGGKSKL
PKD1 inh: PKD1 (human) kinase inhibition; Q15139; PKD1 kinase fluorescence polarization assay; inhibition, % (concentration not given with the values); 200,000 compounds, 0.056% hits; in the data active means inhibition above about 50%
C8 TRAIL sens: caspase-8 TRAIL sensitization. inhibition (viability loss, TRAIL sensitization), % at 10 µM. NB7+C8 cells + TRAIL, ATPlite viability luminescence. 360,000 compounds, 1% hits;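 active means compounds causing at least 50% loss of cell viability in the single-dose screen, relative to plate controls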
FLuc act counter: affects firefly luciferase, flagging false hits in luciferase stimulation screens; P08659; ATPlite luciferase biochemical, luminescence, 10 min; 0 = ATP-free wells, 1 = DMSO control; activation factor at 10 µM; 200,000 tested, under 10 active; AID 1027;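 active means luciferase activation factor, scaled between plate controls, of at least 2 with compound at 10 µM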
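Material: Luciferase/luciferin reagent mix | Doses: Test compounds dosed from 2 mM stocks in 100% DMSO | Timing: 10 min incubation after luciferase reagent addition, room temperature | Measured by: Luminescence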
PPC-1+TRAIL kill: compounds killing PPC-1 cancer cells with TRAIL present (potentiator screen, no TRAIL-free arm); PPC-1 cells + TRAIL, ATPLite viability luminescence; cell killing (% activity), % at 4 µM or 5 µM; 220,000 compounds, 0.41% hits; AID 1443;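 active means cell killing above 50% in the first pass at 4 µM, then a duplicate retest at 5 µM averaging 50% or more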;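 further: plate controls were cells with TRAIL plus DMSO for no effect and medium-only wells lacking cells for full effect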
Wee1 degr conf: human Wee1 degradation inhibition, confirmation. shares compounds with Wee1 degr inh. HeLa Luc-Wee1K328M degradation, luminescence; vehicle 0%, proteasome-blocked wells 100%. activation, % at 5 µM. 1,100 compounds, 4% hits. AID 1410; in the data active means activation above about 8.9%
Numbers without * were called inactive. Only some compounds are listed: those with a hit (about 2.2% of all), similar ones and a draw of the others.

How did Cc1nc(NC(=O)c2ccc(Br)o2)sc1C do in these assays?
Wee1 degr inh: 11*; FLuc inh counter: 40; PKD1 inh: -7; C8 TRAIL sens: 13; FLuc act counter: 0.6; PPC-1+TRAIL kill: 33; Wee1 degr conf: 2

Results for COc1ccc(NC(=O)c2onc(C)c2Cl)cc1 ?
Wee1 degr inh: 17*; C8 TRAIL sens: -2; PPC-1+TRAIL kill: 3; Wee1 degr conf: -1

How did CC(C)(CNC(=O)C1CCCC1)CNC(=O)C1CCCC1 do in these assays?
Wee1 degr inh: 11*; FLuc inh counter: -7; PKD1 inh: -5; C8 TRAIL sens: 4; FLuc act counter: 1.1; PPC-1+TRAIL kill: -8; Wee1 degr conf: 2

How did COc1cccc(N2C(=O)[C@H]3C(C(=O)c4cnccn4)=NN[C@H]3C2=O)c1 do in these assays?
Wee1 degr inh: 21*; C8 TRAIL sens: -7; PPC-1+TRAIL kill: 7; Wee1 degr conf: -1

What do the screens show for `COc1ccc(NC(=O)Nc2ccc3[nH]ccc3c2)cc1`?
C8 TRAIL sens: 21

What do the screens show for `Nc1cccc(C(=O)Nc2ccc3nc(-c4cccnc4)[nH]c3c2)c1`?
Wee1 degr inh: -3; FLuc inh counter: 11; PKD1 inh: -15; C8 TRAIL sens: 2; FLuc act counter: 0.9; PPC-1+TRAIL kill: 4

Results for COC(=O)c1cc(NC(=O)c2cc3ccccc3o2)cc(C(=O)OC)c1 ?
C8 TRAIL sens: 4

Results for CCCSc1nsc(NC(=O)CCC)n1 ?
Wee1 degr inh: 13*; FLuc inh counter: 26; PKD1 inh: -9; C8 TRAIL sens: 13; FLuc act counter: 0.7; Wee1 degr conf: 4

Results for CCCCOC(=O)c1ccc(NC(=O)C(=O)CC(=O)c2ccc(OC)cc2)cc1 ?
C8 TRAIL sens: -17

What do the screens show for `COc1ccc(C2=NOC(C(=O)N3CCN(C(=O)c4ccco4)CC3)C2)cc1OC` (stereo not given)?
C8 TRAIL sens: 0

What do the screens show for `COc1ccc(NC(=O)CNS(=O)(=O)c2ccc(Cl)cc2)cc1OC`?
Wee1 degr inh: 15*; FLuc inh counter: -3; PKD1 inh: 6; C8 TRAIL sens: 1; FLuc act counter: 1; PPC-1+TRAIL kill: 8; Wee1 degr conf: 3

What do the screens show for `Nc1ccccc1C(=O)N/N=C1/C2CN3CCN(C2)CC1(Cc1ccccc1)C3`?
Wee1 degr inh: 13*; FLuc inh counter: -4; PKD1 inh: 6; C8 TRAIL sens: -6; FLuc act counter: 1; PPC-1+TRAIL kill: -2; Wee1 degr conf: 0

Results for O=[N+]([O-])c1cccc(N/N=C/c2cccc(O)c2O)c1 ?
Wee1 degr inh: 11*; FLuc inh counter: 11; PKD1 inh: 13; C8 TRAIL sens: 36; FLuc act counter: 0.9; PPC-1+TRAIL kill: 22; Wee1 degr conf: -3

How did CCN(C(=O)c1ccc2c(c1)OCO2)C1CCS(=O)(=O)C1 (stereo not given) do in these assays?
C8 TRAIL sens: 2

What do the screens show for `Cc1nnc(SCC(=O)Nc2nccs2)n1N`?
C8 TRAIL sens: -36

Results for Cc1cccc(C(=O)NC2=NCCS2)c1 ?
Wee1 degr inh: 33*; FLuc inh counter: 54*; PKD1 inh: 4; C8 TRAIL sens: 22; FLuc act counter: 0.5; PPC-1+TRAIL kill: 31; Wee1 degr conf: 1

What do the screens show for `Cc1cc(F)ccc1NC(=O)c1ccc(NS(=O)(=O)c2cc(C(C)(C)C)ccc2C)cc1`?
Wee1 degr inh: 13*; FLuc inh counter: -4; PKD1 inh: 6; C8 TRAIL sens: -4; FLuc act counter: 1; PPC-1+TRAIL kill: 24; Wee1 degr conf: 1

What do the screens show for `Cc1ccc2nc3n(c2c1)CCCN3`?
C8 TRAIL sens: -3

How did Cc1cc(-c2nnc(-c3cccc(Cl)c3)o2)no1 do in these assays?
Wee1 degr inh: 18*; C8 TRAIL sens: 8; PPC-1+TRAIL kill: 21; Wee1 degr conf: 2

How did CCCCC(=O)Nc1ccc(NCc2ccc(C)s2)cc1 do in these assays?
C8 TRAIL sens: -12

Results for NC(=O)c1ccc(NC(=O)Cc2cccs2)cc1 ?
C8 TRAIL sens: 0

What do the screens show for `CCOC(=O)C1(CC2CCCCO2)CCN(C(=O)Nc2ccccc2SC)CC1` (stereo not given)?
Wee1 degr inh: 12*; FLuc inh counter: -6; PKD1 inh: 11; C8 TRAIL sens: -5; FLuc act counter: 1.1; PPC-1+TRAIL kill: 13; Wee1 degr conf: 3

What do the screens show for `Cc1cccc(CCNC(=O)COc2cc(=O)n(C)c3ccccc23)c1`?
Wee1 degr inh: 11*; FLuc inh counter: -6; PKD1 inh: 2; C8 TRAIL sens: 0; FLuc act counter: 1.1; PPC-1+TRAIL kill: 39; Wee1 degr conf: -1

Results for COc1cccc(/C=N/n2c(N)nc3ccccc32)c1OC ?
Wee1 degr inh: 1; FLuc inh counter: 9; PKD1 inh: 10; C8 TRAIL sens: 14; FLuc act counter: 0.9; PPC-1+TRAIL kill: -4

What do the screens show for `COc1ccccc1/C=C/C(=O)OCC(=O)Nc1ccc2c(c1)OCO2`?
C8 TRAIL sens: -7

What do the screens show for `Cc1ccccc1NS(=O)(=O)c1ccc2[nH]cc(C(=O)N(C)Cc3ccco3)c(=O)c2c1`?
Wee1 degr inh: 3; FLuc inh counter: -5; PKD1 inh: -16; C8 TRAIL sens: 0; FLuc act counter: 1; PPC-1+TRAIL kill: 4

Results for CCOc1ccc(NC(=O)CSc2nc3ccccc3nc2N2CCOCC2)cc1 ?
C8 TRAIL sens: 9

How did O=C(NCCN1CCOCC1)c1ccncc1 do in these assays?
Wee1 degr inh: 12*; FLuc inh counter: -4; PKD1 inh: -6; C8 TRAIL sens: -31; FLuc act counter: 1; PPC-1+TRAIL kill: -16; Wee1 degr conf: 5

Results for O=C(Nc1ccc2c(c1)OCO2)c1noc2c1CCCC2 ?
C8 TRAIL sens: 23

Results for COc1ccc(C(=O)Nc2nnc([C@@H]3C[C@H](O)[C@@H](CO)O3)s2)cc1 ?
C8 TRAIL sens: -8

How did OC(COCC(F)(F)C(F)(F)C(F)(F)C(F)F)Cn1c2ccccc2c2ccccc21 (stereo not given) do in these assays?
Wee1 degr inh: 11*; FLuc inh counter: -2; PKD1 inh: -7; C8 TRAIL sens: -3; FLuc act counter: 1; PPC-1+TRAIL kill: 10; Wee1 degr conf: 0
